Results as given in article PMC8317130 (Journal of medicinal chemistry, 2020).
≈ marks a conversion by molar mass, not a printed value. Entries after “also recorded” stand apart in the source; their conditions may differ. Read-outs that look alike come from different tables or passages of the source. Blank lines part the entries; values can stand above or below the compound they belong to.

Tests used:
VRE strains = test: MIC in ambient air versus 5% CO2 on representative enterococcal strains; type: cell-based, Enterococcus; settings: five representative enterococcal strains
In short: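 CLSI broth microdilution. Enterococci grown overnight on trypticase soy agar at 37 °C, adjusted to 0.5 McFarland, then diluted in TSB to about 5 × 10^5 CFU/mL. Compounds from 10 mg/mL DMSO stocks serially diluted.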

plasma protein = settings: cited from earlier work
Caco-2 [1] = settings: cited from earlier work
E. faecium ATCC 700221 = test: Time-kill assay; type: cell-based; settings: 5× MIC, 24 hours, 37 °C
[2] = In vivo pharmacokinetics, oral gavage; set-up: species or system mice; settings: male, ICR, mouse, plasma, 10 mg/kg
panel of VRE isolates = test: MIC50/MIC90 over panel of eleven VRE clinical isolates; type: cell-based, E. faecium, E. faecalis; settings: Enterococcus
Caco-2 [3] = test: Bi-directional Caco-2 permeability; type: in vitro ADME, human
In short: (§1)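 Bidirectional (A→B and B→A) transport across Caco-2 monolayers, run by a contract lab. Donor/receiver pH 6.5/7.4. Concentrations measured as chromatographic peak areas. Papp (10^-6 cm/s) derived from end-point receiver concentration, incubation time, monolayer area and mid-point donor concentration. Recovery (%) = donor plus receiver amounts at end, relative to donor amount at time zero.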

Aqueous solubility = type: physicochemical; settings: for solubility at 24 h: PBS buffer, pH 7.4
[4] = Bi-directional Caco-2 permeability; type: in vitro ADME, human; settings: human, Caco-2
In short: as §1

E. faecium HM-965 = test: MIC, broth microdilution; type: cell-based
In short: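 MIC by CLSI broth microdilution against E. faecium HM-965. Cells grown overnight on trypticase soy agar at 37 °C, set to 0.5 McFarland, and diluted in TSB to about 5 × 10^5 CFU/mL. Compounds from 10 mg/mL DMSO stocks serially diluted in plates.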

Compound: CC(=O)Nc1nnc(S(N)(=O)=O)s1 [AZM, N-(5-sulfamoyl-1,3,4-thiadiazol-2-yl)acetamide]
activity against VRE strains in presence of 5% CO2 (VRE strains): inactive
plasma protein binding (plasma protein): over 90%
Papp A → B (Caco-2 [1]; Caco-2, pH 6): 0.19^f 10^−6 cm/sec
Papp B → A (Caco-2 [1]; Caco-2, pH 6): 0.77^f 10^−6 cm/sec
apparent permeability coefficient, Papp, low-permeable drug class (Caco-2 [1]; Caco-2): < 5e+12 ×10⁻⁶ cm/s
net transport (A➔B) with P-gp inhibitors (Caco-2 [1]; Caco-2): up to 1.92
net transport (A➔B) (Caco-2 [1]): 0.24
bacteriostatic or bactericidal activity (E. faecium ATCC 700221): bacteriostatic

Compound: NS(=O)(=O)c1nnc(NC(=O)CC2CCCCC2)s1 [Compound 20, 2-Cyclohexyl-N-(5-sulfamoyl-1,3,4-thiadiazol-2-yl)acetamide]
activity against VRE strains in presence of 5% CO2 (VRE strains): inactive

concentration at 1440 min [2]: 0 ng/mL
MIC90 (panel of VRE isolates; read-out: MIC90 converted to molar cellular potency): 0.0942 µM
net transport (A➔B) (Caco-2 [3]; Caco-2, pH 6.5/7.4): 0.46
maximum solubility relative to MIC against E. faecium HM-965 (Aqueous solubility): approximately 1500 fold
solubility at 24 h (Aqueous solubility): 10.4 µg/mL (≈ 32.7 µM)
Compound: NS(=O)(=O)c1nnc(NC(=O)CCC2CCCCC2)s1 [Compound 22, 3-Cyclohexyl-N-(5-sulfamoyl-1,3,4-thiadiazol-2-yl)propanamide]
bacteriostatic or bactericidal activity (E. faecium ATCC 700221): bacteriostatic

concentration of molecule in the receiver chambers (Caco-2 [3]; Caco-2 permeability assay): below the limit of detection
recovery [4]: 83%
maximum solubility relative to MIC against E. faecium HM-965 (Aqueous solubility): approximately 40 fold
solubility at 24 h (Aqueous solubility): 39 µg/mL (≈ 127 µM)
Compound: NS(=O)(=O)c1nnc(NC(=O)CN2CCOCC2)s1 [Compound 26, 2-(Morpholin-1-yl)-N-(5-sulfamoyl-1,3,4-thiadiazol-2-yl)acetamide]
bacteriostatic or bactericidal activity (E. faecium ATCC 700221): bacteriostatic

Compound: NS(=O)(=O)c1nnc(NCC2CCCCC2)s1 [Compound 30, 5-((cyclohexylmethyl)amino)-1,3,4-thiadiazole-2-sulfonamide]
anti-VRE activity (in words) (E. faecium HM-965): inactive against VRE

Compound: CC(=O)Nc1nnc(S(C)(=O)=O)s1 [Compound 33, N-(5-(Methylsulfonyl)-1,3,4-thiadiazol-2-yl)acetamide]
anti-VRE activity (in words) (E. faecium HM-965): abolished the anti-VRE activity; also recorded: inactive against VRE strains; also recorded: complete loss of activity

Compound: CC(=O)Nc1ncc(S(N)(=O)=O)s1 [Compound 34, N-(5-sulfamoylthiazol-2-yl)acetamide]
anti-VRE activity (in words) (E. faecium HM-965): abrogated activity against VRE; also recorded: complete loss of anti-VRE activity

Compound: CC(=O)Nc1ccc(S(N)(=O)=O)cc1 [Compound 35, N-(4-sulfamoylphenyl)acetamide]
anti-VRE activity (in words) (E. faecium HM-965): complete loss of activity

Compound: CC(=O)NC[C@H]1CN(c2ccc(N3CCOCC3)c(F)c2)C(=O)O1 [linezolid, reference compound]
bacteriostatic or bactericidal activity (E. faecium ATCC 700221): bacteriostatic

Compound: CN[C@H](CC(C)C)C(=O)N[C@H]1C(=O)N[C@@H](CC(N)=O)C(=O)N[C@H]2C(=O)N[C@H]3C(=O)N[C@H](C(=O)N[C@H](C(=O)O)c4cc(O)cc(O)c4-c4cc3ccc4O)[C@H](O)c3ccc(c(Cl)c3)Oc3cc2cc(c3O[C@@H]2O[C@H](CO)[C@@H](O)[C@H](O)[C@H]2O[C@H]2C[C@](C)(N)[C@H](O)[C@H](C)O2)Oc2ccc(cc2Cl)[C@H]1O [vancomycin, reference compound]
MIC90 (panel of VRE isolates): > 64 µg/mL
